Data: ChEMBL document CHEMBL1125811, “Potential antitumor agents. 63. Structure-activity relationships for side-chain analogues of the colon 38 active agent 9-oxo-9H-xanthene-4-acetic acid” (J Med Chem, 1991)

What was measured:
Mus musculus [1] = species: Mus musculus; assay: Ability to cause early haemorrhagic necrosis of colon 38 tumors in mice.; type: functional; design: concentration or dose not given beside the values
Outline: (§1)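 Colon 38 fragments implanted s.c. in BDF1 mice and grown to 4-8 mm diameter. Single i.p. dose of sodium salt in water, escalated in 1.5-fold steps up to 750 mg/kg or the maximum nonlethal dose. Triplicate testing, groups of five mice. Tumors excised after 24 h, formalin-fixed, H&E-stained and scored histologically: ++ for 90-100% necrosis, + for 50-90%, - for consistently <50%.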

Mus musculus [2] = assay: Optimal dose to achieve the level of activity cited in colon 38 tumors after intraperitoneal administration in mice.; type: functional
Outline: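 BDF1 mice bearing s.c. colon 38 tumors (4-8 mm) given a single i.p. dose of sodium salt in water. Full dose profile run at 1.5-fold intervals. Tumors removed at 24 h for histological necrosis scoring. Optimal dose is the minimum dose in mg/kg reaching the cited activity level.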

[3] = Relative measure of lipophilicity was determined by using 4'-(9-acridinylamino)-methanesulfonanilide as internal standard; type: physicochemical; details: octanol/water
Outline: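 Rm determined by liquid-liquid chromatography, with AMSA as internal standard.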

[4] = Range of dose (highest nontoxic to minimum effective) over which 50-90% necrosis was achieved in mice; design: unit not given here
Outline: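 Single i.p. dose of sodium salt in water to BDF1 mice bearing s.c. colon 38 tumors. Doses escalated 1.5-fold. Tumor necrosis read histologically at 24 h. Range recorded from highest nontoxic to minimum effective dose giving 50-90% necrosis, only where activity occurred at more than one dose level.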

Mus musculus [5] = species: Mus musculus; assay: The compound was evaluated for its ability to cause early haemorrhagic necrosis of colon 38 tumors in mice; Value ranges from 50-90%; type: functional; outline: as §1

Row | Structure (SMILES) | Activity (Mus musculus [1]) [%] | OD (Mus musculus [2]) [mg/kg] | Rm [3] | Range [4] | Activity (Mus musculus [5]) [%]
1 | CC(C(=O)O)c1cccc2c(=O)c3ccccc3oc12 (configuration not stated) | >90 | 500 | 0.85 | 500 | 
2 | Cc1cccc2c(=O)c3cccc([C@H](C)C(=O)O)c3oc12 | >90 | 65 |  |  | 
3 | O=C(O)C(F)c1cccc2c(=O)c3ccccc3oc12 (configuration not stated) | <50 | 750 | 0.75 |  | 
4 | N=C(N)SCc1cccc2c(=O)c3ccccc3oc12 | <50 | 220 | -0.2 |  | 
5 | O=C(O)CCc1cccc2c(=O)c3ccccc3oc12 |  | 500 | 0.7 |  | 90
6 | O=c1c2ccccc2oc2c(CP(=O)(O)O)cccc12 | <50 | 750 | -0.48 |  | 
7 | O=C(O)Cc1cccc2c(=O)c3ccccc3oc12 | >90 | 220 | 0.64 |  | 
8 | O=C(O)c1cccc2c(=O)c3ccccc3oc12 | <50 | 220 | 0.49 |  | 
9 | CN(C)CCOC(=O)Cc1cccc2c(=O)c3ccccc3oc12 |  | 330 | -0.24 |  | 90
10 | Cc1cccc2c(=O)c3cccc(C(C)C(=O)O)c3oc12 (configuration not stated) | >90 | 150 | 0.88 | 150 | 
11 | O=C(O)COc1cccc2c(=O)c3ccccc3oc12 | <50 | 750 | 0.21 |  | 
12 | CN(C)CCNC(=O)Cc1cccc2c(=O)c3ccccc3oc12 |  | 750 | -0.27 |  | 90
13 | O=C(Cc1cccc2c(=O)c3ccccc3oc12)NS(=O)(=O)c1ccccc1 | <50 | 750 | 0.51 |  | 
14 | CCOP(=O)(O)Cc1cccc2c(=O)c3ccccc3oc12 | <50 | 750 | -0.04 |  | 
15 | COC(C(=O)O)c1cccc2c(=O)c3ccccc3oc12 (configuration not stated) | <50 | 750 | 0.49 |  | 
16 | NC(C(=O)O)c1cccc2c(=O)c3ccccc3oc12 (configuration not stated) |  | 750 | -0.53 |  | 90
17 | O=C(O)C(O)c1cccc2c(=O)c3ccccc3oc12 (configuration not stated) |  | 750 | 0.04 |  | 90
18 | O=c1c2ccccc2oc2c(CS(=O)(=O)O)cccc12 | <50 | 330 | -0.59 |  | 
19 | Cc1ccc2c(=O)c3cccc(CC(=O)O)c3oc2c1C [VADIMEZAN] | >90 | 30 | 0.49 | 30 | 
20 | Cc1cccc2c(=O)c3cccc([C@@H](C)C(=O)O)c3oc12 | >90 | 220 |  | 220 | 
